5-HT1A blocker – blocks the human serotonin 5-HT1a receptor; P08908; CHO 5-HT1a Ga15 NFAT-bla reporter, antagonist mode; inhibition, % at 10 µM; 62,000 compounds, 0.68% hits;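 active = inhibition above the mean of all tested compounds plus 3 SD, cut at about 43% in these data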;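 also: receptor stimulated by 5-CT agonist at 100 nM near EC80; beta-lactamase reporter measured by ratiometric fluorescence of a cleavable substrate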
5HT1E ag – 5-HT1E (human) receptor agonism. P28566. CHO 5-HT1E Ga15 NFAT-bla reporter, FRET; 0% DMSO wells, 100% control agonist wells. activation, % at 6 µM. 65,000 compounds, 0.69% hits. AID 574;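 active = activation above a set limit, the screen-wide mean activation plus 3 SD, cut at about 8.5% in these data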;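 also: 100% = positive control agonist at 1 µM giving full maximal response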
S1P1 ag pot – activates or potentiates agonism at human S1P1 receptor. S1P1 CRE-bla cells, forskolin, beta-lactamase FRET, potentiator mode; S1P1 agonist co-added at EC20, 2 nM; 100% = saturating reference agonist, 0% = basal. activation, % at 9.5 µM. 56,000 compounds, 0.57% hits. AID 449;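 active = activation above a cutoff set at the mean activation of all tested compounds plus 3 SD, cut at about 54% in these data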;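 also: forskolin at 4 µM as EC80 and the EC20 agonist is SEW2871; 100% = SEW2871 at its EC100 plus forskolin at EC80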
Target sequence (P21453 whole entry, looked up): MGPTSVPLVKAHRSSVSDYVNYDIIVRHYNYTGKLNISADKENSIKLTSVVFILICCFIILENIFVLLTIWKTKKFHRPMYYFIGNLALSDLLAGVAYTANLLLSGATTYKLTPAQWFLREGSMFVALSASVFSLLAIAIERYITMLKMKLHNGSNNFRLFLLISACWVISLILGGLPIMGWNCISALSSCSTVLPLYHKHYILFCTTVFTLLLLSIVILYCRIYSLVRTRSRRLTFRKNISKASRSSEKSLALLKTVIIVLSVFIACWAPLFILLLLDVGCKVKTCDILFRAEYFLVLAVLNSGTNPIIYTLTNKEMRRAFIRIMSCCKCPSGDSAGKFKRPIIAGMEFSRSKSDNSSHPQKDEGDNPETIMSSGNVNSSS
S1P3 agonist – S1P3 (human) receptor agonism; 60,000 compounds, 0.1% hits; activation, % at 4.5 µM; S1P3 NFAT-BLA reporter cells, FRET ratio; relative to 1 µM S1P, basal subtracted;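 active = activation above the screen-wide mean plus 3 SD, cut at about 4.5% in these data, passing the limit was not always enough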
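Measure – % activation relative to 1 µM S1P (100%), per plate · System – stable CHO line with human S1P3, Gα16, NFAT-BLA reporter · Timing – cells plated overnight, compound 4 h 37 °C, substrate 2 h RT · Technique – fluorescent BLA substrate, ex 405 nm, em 460/535 nm ratio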
5HT1a ag – agonists of human 5-HT1a serotonin receptor; AID 567; CHO 5-HT1a Ga15 NFAT-bla reporter, FRET ratio; 0% basal, 100% maximal reference agonist; activation, % at 10 µM; 65,000 compounds, 0.56% hits; P08908;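 active = activation above the screen-wide mean activation plus 3 SD, cut at about 19% in these data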;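 also: 0% = DMSO wells and 100% = 5-CT at EC100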
5HT1E antag – antagonists of human 5-HT1E serotonin receptor. P28566. CHO 5-HT1E Ga15 NFAT-bla reporter, FRET, antagonist. inhibition, % at 6 µM. 65,000 compounds, 0.99% hits;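 active = inhibition above a set limit, the mean inhibition across every tested compound plus 3 SD, cut at about 29% in these data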;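 also: signal is the 460 over 535 nm emission ratio of beta-lactamase substrate; 0% = agonist plus DMSO wells and 100% = wells without agonist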
Active calls of the source: *; · = no result shown. Hits are enriched below; roughly 3% of the tested compounds scored in any of these assays.

SMILES	5-HT1A blocker	5HT1E ag	S1P1 ag pot	S1P3 agonist	5HT1a ag	5HT1E antag
Cc1ccc(CNC(=O)Nc2cccs2)cc1	-4.4	-1.2	·	·	0.6	5.8
Cc1cc(F)c(F)c(C(=O)N2CCN(C)CC2)c1Cl	2.2	-0.1	0.9	-1.3	-0.2	4.7
CC(=O)Nc1cc(OC(C)=O)c2nonc2c1OC(C)=O	78.5*	0.7	98.5*	-1.9	6.9	103.2*
O=c1/c(=C\c2cccnc2)sc2nc3ccccc3n12	-18.3	-0.2	-19.7	0.7	-2.7	3.7
Cc1ccc(-c2nn(C)c(=O)c3ccccc23)cc1S(=O)(=O)N1CCCC1	9.9	1.6	-49.9	-0.1	0.0	35.9*
CCCCn1c(=N)n(CC(O)COc2cccc(C)c2)c2ccccc21 (configuration not stated)	42.9*	0.2	-30.3	-1.1	-0.7	0.2
C=CCOC(=O)c1[nH]c2c(c1C)C(=O)CC(c1ccco1)C2 (configuration not stated)	51.2*	0.4	2.1	-0.9	-3.1	76.1*
CCCc1cc(=O)[nH]c(Nc2ccc(N3CCCCC3)cc2)n1	14.3	-0.5	9.6	-2.1	-0.3	-0.3
COc1ccc(-n2ncc3c(N(C)C4CCCCC4)ncnc32)cc1	-4.2	2.1	34.0	-0.4	30.7*	-10.8
Cc1cc(N2CCOCC2)nc(SCC(=O)c2ccccc2)n1	-5.8	0.0	·	·	1.9	1.8
CCC(C)[C@@H](NC(=O)OC(C)(C)C)c1nnc(S(=O)(=O)Cc2cccc(C)c2)o1 (some centres not stated)	50.8*	2.5	40.6	-0.9	3.9	-3.5
CCN(Cc1ccccc1)C(c1ccccn1)c1nnnn1C(C)(C)CC (configuration not stated)	45.3*	-1.0	-4.1	-0.6	-0.7	0.6
CCOc1ccccc1NC(=O)Cn1nnc(C(=O)NCc2ccco2)c1N	34.3	-0.9	6.0	-1.1	-1.8	73.2*
COC(=O)CCC(=O)c1oc2ccccc2c1N	-3.0	1.2	5.8	-0.7	0.0	-7.0
CCC(=O)Nc1ccc(-c2nnc(SCC(=O)NCC3CCCO3)n2C)cc1 (configuration not stated)	·	0.1	-13.2	-1.0	2.6	-1.3
C=C1[C@@H](C)C2[C@H](Cc3ccccc3)NC(=O)[C@]23OC(=O)CC[C@H](O)CCC[C@H](C)C/C=C/[C@H]3[C@@H]1O (some centres not stated)	·	0.5	-3.2	2.8	-2.0	33.5*
O=C1CCCC(O)=C1C=Nc1ccc(O)cc1	43.4*	-1.2	-9.8	-2.7	-1.1	15.4
O=C(Nc1ccc(S(=O)(=O)C(F)F)cc1)c1cccc(S(=O)(=O)N2CCOCC2)c1	2.1	0.4	·	-0.4	20.4*	-1.6
COc1ccc(-c2csc(N(CC3CCCO3)C(=O)c3cccs3)n2)cc1 (configuration not stated)	14.8	0.8	-3.7	-1.8	0.9	5.0
CCOC(=O)CSC1=C(C#N)C(c2ccc(Cl)cc2)CC(=O)N1 (configuration not stated)	3.1	0.6	-11.2	-0.1	-0.6	18.7
CC(=O)N1CCN(c2ccc(NCc3ccc4c(c3)OCO4)cc2)CC1	-6.8	0.3	-26.1	-0.1	42.7*	-3.3
c1ccc2[nH]c(CSc3nnc(-c4ccncc4)o3)nc2c1	3.7	-0.6	-3.9	-0.1	-0.6	9.4
CC(=O)N1CCc2cc(C(=O)CN3CCN(c4cccc(Cl)c4)CC3)ccc21	18.1	25.9*	12.1	-1.1	13.7	-2.4
CCOC(=O)c1oc2ccccc2c1NC(=O)c1ccccc1OC	48.7*	0.0	-39.2	0.6	-0.6	47.0*
CCOC(=O)c1c(COc2ccccc2)oc2ccc(O)cc12	20.1	-0.5	-0.3	-1.6	0.2	8.2
SMILES	5-HT1A blocker	5HT1E ag	S1P1 ag pot	S1P3 agonist	5HT1a ag	5HT1E antag
COc1cc(C2C(C#N)=C(N)Oc3cc(N)ccc32)cc(OC)c1OC (configuration not stated)	·	-0.4	-13.9	-3.6	0.8	56.9*
CCOC(=O)Cc1c(C)c2ccc(N(CC)CC)cc2oc1=O	-26.6	6.9	-24.7	2.8	24.7*	-1.6
Cc1c(C(=O)OCC(C)C)[nH]c2c1C(=O)CC(c1ccco1)C2 (configuration not stated)	53.0*	0.3	13.3	-1.6	-3.2	68.6*
CCOC(=O)N1CCC(Nc2c(N3CCN(c4cc(Cl)ccc4C)CC3)c(=O)c2=O)CC1	-4.9	0.8	-2.1	-0.9	64.5*	8.0
Nc1ccccc1-c1nnc(SCc2ccccc2F)[nH]c1=O	-2.4	-1.2	10.7	0.0	-3.5	-9.6
CCC1CCCCN1C(=O)CSc1nnc(-c2ccco2)o1 (configuration not stated)	5.5	-1.2	11.8	-0.7	1.6	8.0
CCc1c(C)nc(N)n2c(SCC(=O)N3CCCC(C)C3)nnc12 (configuration not stated)	-17.6	-0.8	-4.9	0.7	-1.7	0.8
N#Cc1nc(COc2ccc(Cl)cc2Cl)oc1N1CCOCC1	4.2	0.3	-3.3	0.4	0.4	1.8
CCOC(=O)N1CCC(NC(=O)CC(NS(=O)(=O)c2ccc(Cl)cc2)c2ccco2)CC1 (configuration not stated)	-16.5	1.0	2.5	0.3	29.3*	-3.2
CC(C)C(c1nnnn1Cc1ccccc1)N(Cc1ccco1)Cc1cccs1 (configuration not stated)	26.4	-0.8	57.2	-2.0	-1.7	11.5
CC(C)C(=O)NC(c1ccco1)c1ccc2cccnc2c1O (configuration not stated)	39.3	-1.4	3.7	-2.1	-1.0	30.1*
O=C(NC1(C(F)(F)F)C(=O)Nc2c1c(=O)[nH]c(=O)n2Cc1ccco1)C1CC1 (configuration not stated)	7.9	-1.0	-10.5	-1.2	-0.9	-3.9
CSCCC(NC(=O)COc1ccccc1)C(=O)N1CCN(c2ccccc2F)CC1 (configuration not stated)	16.4	-0.1	4.8	-1.2	-2.5	-10.7
CCOC(=O)CSC1=C(C#N)C(c2ccc(C)o2)CC(=O)N1 (configuration not stated)	34.4	-0.2	-10.8	-1.2	-2.6	42.7*
Cc1cc(C)n(-c2nnc(C)n2/N=C/c2cc(Br)ccc2OCc2ccccc2)n1	30.2	0.5	25.4	-1.6	0.7	15.2
Cc1sc2ncnc(SCC(=O)c3cccs3)c2c1C	2.1	-0.4	34.0	-1.2	-1.7	2.7
c1ccc2c(c1)CCN(c1ncnc3c1[nH]c1ccccc13)C2	·	0.6	112.8*	-7.8	1.5	46.4*
COc1cc(C)c(S(=O)(=O)N2CCOCC2)cc1C(C)C	2.8	0.0	-36.9	-0.6	-2.0	1.4
Cc1sc(-n2c(C)cc(/C=N/n3cnnc3)c2C)c(C#N)c1C	·	0.0	7.5	-1.3	-1.3	11.7
CCCCOc1ccccc1C1C(C(=O)OC)=CN(CC)C=C1C(=O)OC	-10.5	7.2	-64.5	2.3	39.5*	-7.2
